According to ChEMBL document CHEMBL1137668, “Activities of several classes of acyclic nucleoside phosphonates against camelpox virus replication in different cell culture models” (Antimicrob Agents Chemother, 2007):
The source made the active and inactive calls. No cut-off for these calls is given here.

Columns and labels:
[1] = Cytotoxicity against HEL299 cells after 4 days by Z1 Coulter counting analysis; assay type: cell-based, HEL 299; conditions: human, hel 299, 96 h
Outline: (§1)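 Cell growth inhibition: HEL cells were seeded at 3.5 × 10³ per well and PHKs at 5 × 10³ per well. Serial dilutions were added in duplicate after 1 day (HEL) or 3 days (PHK). After 4 days with compound, cells were trypsinized and counted with a Coulter counter (8 μm lower limit). CC50 is the concentration reducing growth by 50%, mean ± SD of at least two experiments.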

[2] = system: Camelpox virus; assay: Antiviral activity against Camelpox virus CML1 infected in human PHK raft culture assessed as inhibition of virus-induced cytopathic effect at 9 uM after 7 days postinfection; assay type: functional, organism-based
[3] = system: Camelpox virus; assay: Antiviral activity against Camelpox virus CML14 infected in HEL299 cells assessed as complete inhibition of viral replication at 0.4 uM after 6 days postinfection by virus yield reduction assay; assay type: functional, organism-based; conditions: HEL 299
[4] = system: Camelpox virus; assay: Antiviral activity against Camelpox virus CML1 infected in HEL299 cells assessed as complete inhibition of viral replication at 0.4 uM after 6 days postinfection by virus yield reduction assay; assay type: functional, organism-based; conditions: HEL 299
[5] = system: Camelpox virus; assay: Antiviral activity against Camelpox virus CML14 infected in HEL299 cells assessed as reduction in viral titer after 6 days postinfection by virus yield reduction assay; assay type: functional; conditions: HEL 299
[6] = Selectivity index, ratio of CC50 for HEL299 cells to EC50 for Camelpox virus CML14 infected in HEL299 cells; assay type: toxicity, cell-based, HEL 299; conditions: human, hel 299
[7] = system: Camelpox virus; assay: Antiviral activity against Camelpox virus CML14 infected in human PHK assessed as complete inhibition of viral replication at 4 uM after 6 days postinfection by virus yield reduction assay; assay type: functional, organism-based
[8] = Cytotoxicity against human PHK after 4 days by Z1 Coulter counting analysis; conditions: 96 h; outline: as §1
[9] = system: Camelpox virus; assay: Antiviral activity against Camelpox virus CML1 infected in human PHK raft culture assessed as inhibition of viral replication at 38 uM after 7 days postinfection by virus yield reduction assay; assay type: functional, organism-based
[10] = system: Camelpox virus; assay: Antiviral activity against Camelpox virus CML1 infected in human PHK assessed as complete inhibition of viral replication at 4 uM after 6 days postinfection by virus yield reduction assay; assay type: functional, organism-based
[11] = system: Camelpox virus; assay: Antiviral activity against Camelpox virus CML1 infected in human PHK assessed as reduction in viral titer after 6 days postinfection by virus yield reduction assay; assay type: functional
[12] = system: Camelpox virus; assay: Antiviral activity against Camelpox virus CML14 infected in human PHK assessed as reduction in viral titer after 6 days postinfection by virus yield reduction assay; assay type: functional
[13] = Selectivity index, ratio of CC50 for HEL299 cells to EC50 for Camelpox virus CML1 infected in HEL299 cells; assay type: toxicity, cell-based, HEL 299; conditions: human, hel 299
[14] = Cytotoxicity against differentiated epithelium of human PHK raft culture at 38 uM after 4 days by Z1 Coulter counting analysis; conditions: 96 h

Question: For CCCCCCCCCCCCCCCCOCCO[PH]1(O)CO[C@@H](Cn2c(N)ncnc2=O)CO1, which CC50 [1] is on record?
Answer: The CC50 was 79 µM.

Question: And the Activity [2]?
Answer: Its Activity is “inactive”.

Question: What about the Activity [3] of the same compound?
Answer: Its Activity is “Active”.

Question: And the Activity [4]?
Answer: The Activity was “Active”.

Question: What about the Activity [5] of the same compound?
Answer: Its Activity is “Dose-dependent effect”.

Question: What about the “Ratio CC50/IC50” value [6] of the same compound?
Answer: Its value is 12.

Question: And the Activity [7]?
Answer: Its Activity is “Active”.

Question: What about the CC50 [8] of the same compound?
Answer: Its CC50 is 54 µM.

Question: And the Activity [9]?
Answer: The Activity was “Active”.

Question: What about the Activity [10] of the same compound?
Answer: Its Activity is “Active”.

Question: What about the Activity [11] of the same compound?
Answer: Its Activity is “Dose-dependent effect”.

Question: What about the Activity [12] of the same compound?
Answer: The Activity was “Dose-dependent effect”.

Question: What about the “Ratio CC50/IC50” value [13] of the same compound?
Answer: The value was 10.

Question: What about the Activity [14] of the same compound?
Answer: The Activity was “Toxic”.
